Assay results: ChEMBL document CHEMBL2407075, “Sulphonamido-quinoxalines: search for anticancer agent” (Eur J Med Chem, 2013)

What was measured:
Type in all cases: functional
M14 = experiment: Growth inhibition of human M14 cells assessed as cell growth at 10^-4 M after 48 hrs by sulforhodamine B assay; settings: M14, 48 h, read-out: Activity
[1] = Growth inhibition of human HCC2998 cells assessed as cell growth at 10^-4 M after 48 hrs by sulforhodamine B assay; settings: HCC 2998, 48 h, read-out: Activity
In short: (§1)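 Five-dose screen at NCI. Cells in RPMI 1640 with 5% FBS and 2 mM L-glutamine, seeded at 5000–40,000 cells/well and grown 24 h at 37 °C, 5% CO2 before dosing, with time-zero plates TCA-fixed. Drug diluted from DMSO stock to 0.01, 0.1, 1, 10 and 100 µM final, 48 h. Cells fixed with cold TCA (10% final), stained with 0.4% SRB and read at 515 nm. Percent growth from Tz, control and test absorbances; GI50, TGI and LC50 from dose-response curves.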

RPMI-8226 [2] = experiment: Growth inhibition of human RPMI8226 cells assessed as cell growth at 10^-4 M after 48 hrs by sulforhodamine B assay; settings: RPMI-8226, 48 h, read-out: Activity
PC-3 = experiment: Growth inhibition of human PC3 cells assessed as cell growth at 10^-5 M after 48 hrs by sulforhodamine B assay; settings: PC-3, 48 h, read-out: Activity
CAKI-1 = experiment: Growth inhibition of human CAKI-1 cells assessed as cell growth at 10^-5 M after 48 hrs by sulforhodamine B assay; settings: CAKI-1, 48 h, read-out: Activity
In short: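 Five-dose NCI-60 run (0.01, 0.1, 1, 10 and 100 µM, as 10-fold dilutions from a DMSO stock made at 400× the top final level). Cells were grown in RPMI 1640 with 5% FBS and 2 mM glutamine and plated for 24 h. They were then exposed for 48 h at 37 °C and 5% CO2. TCA fixation was followed by SRB staining with A515 read-out. Percent growth was taken relative to time-zero and control plates.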

SK-OV-3 = experiment: Growth inhibition of human SKOV3 cells assessed as cell growth at 10^-5 M after 48 hrs by sulforhodamine B assay; settings: SK-OV-3, 48 h, read-out: Activity
IGROV-1 = experiment: Growth inhibition of human IGROV1 cells assessed as cell growth at 10^-5 M after 48 hrs by sulforhodamine B assay; settings: IGROV-1, 48 h, read-out: Activity; in short: as §1
RPMI-8226 [3] = experiment: Growth inhibition of human RPMI8226 cells assessed as cell growth at 10^-5 M after 48 hrs by sulforhodamine B assay; settings: RPMI-8226, 48 h, read-out: Activity
RXF 393 [4] = experiment: Growth inhibition of human RXF393 cells assessed as cell growth at 10^-6 M after 48 hrs by sulforhodamine B assay; settings: RXF 393, 48 h, read-out: Activity
UACC-257 = experiment: Growth inhibition of human UACC257 cells assessed as cell growth at 10^-6 M after 48 hrs by sulforhodamine B assay; settings: UACC-257, 48 h, read-out: Activity
SK-MEL-5 = experiment: Growth inhibition of human SK-MEL-5 cells assessed as cell growth at 10^-6 M after 48 hrs by sulforhodamine B assay; settings: SK-MEL-5, 48 h, read-out: Activity
HL-60(TB) = experiment: Growth inhibition of human HL-60(TB) cells assessed as cell growth at 10^-6 M after 48 hrs by sulforhodamine B assay; settings: HL-60, 48 h, read-out: Activity
In short: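 HL-60(TB) suspension cells were treated 48 h at 37 °C within the five-dose series (0.01–100 µM), fixed with 16% final TCA and SRB-stained, read at 515 nm. Percentage growth at each concentration = (Ti−Tz)/(C−Tz)×100, or (Ti−Tz)/Tz×100 when Ti<Tz, with time-zero (Tz) and untreated control (C) plates.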

T47D = experiment: Growth inhibition of human T47D cells assessed as cell growth at 10^-7 M after 48 hrs by sulforhodamine B assay; settings: read-out: Activity
SN12C = experiment: Growth inhibition of human SN12C cells assessed as cell growth at 10^-7 M after 48 hrs by sulforhodamine B assay; settings: read-out: Activity
SNB-75 = experiment: Growth inhibition of human SNB75 cells assessed as cell growth at 10^-7 M after 48 hrs by sulforhodamine B assay; settings: SNB-75, 48 h, read-out: Activity
KM12 = experiment: Growth inhibition of human KM12 cells assessed as cell growth at 10^-7 M after 48 hrs by sulforhodamine B assay; settings: KM12, 48 h, read-out: Activity
HCT-116 = experiment: Growth inhibition of human HCT116 cells assessed as cell growth at 10^-7 M after 48 hrs by sulforhodamine B assay; settings: HCT-116, 48 h, read-out: Activity; in short: as §1
RXF 393 [5] = experiment: Growth inhibition of human RXF393 cells assessed as cell growth at 10^-8 M after 48 hrs by sulforhodamine B assay; settings: RXF 393, 48 h, read-out: Activity
UACC-62 = experiment: Growth inhibition of human UACC62 cells assessed as cell growth at 10^-8 M after 48 hrs by sulforhodamine B assay; settings: UACC-62, 48 h, read-out: Activity
SNB-19 = experiment: Growth inhibition of human SNB19 cells assessed as cell growth at 10^-8 M after 48 hrs by sulforhodamine B assay; settings: SNB-19, 48 h, read-out: Activity
NCI-H460 = experiment: Growth inhibition of human NCI-H460 cells assessed as cell growth at 10^-8 M after 48 hrs by sulforhodamine B assay; settings: NCI-H460, 48 h, read-out: Activity
K562 [6] = experiment: Growth inhibition of human K562 cells assessed as cell growth at 10^-8 M after 48 hrs by sulforhodamine B assay; settings: K562, 48 h, read-out: Activity
TK-10 = experiment: Growth inhibition of human TK10 cells after 48 hrs by sulforhodamine B assay; settings: TK-10, 48 h; for CC50: read-out: LC50 (the source's name)
In short: (§2)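 Adherent cells in RPMI 1640 with 5% FBS and 2 mM L-glutamine were plated at 5000–40,000 cells/well and grown 24 h. Five concentrations (0.01–100 µM, DMSO stock) were added for 48 h at 37 °C. Cells were fixed with cold TCA (10% final) and stained with SRB, read at 515 nm. GI50 came from log concentration–growth curves against time-zero and control plates.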

A498 = experiment: Growth inhibition of human A498 cells after 48 hrs by sulforhodamine B assay; settings: A498, 48 h; for CC50: read-out: LC50 (the source's name); in short: as §2
[7] = Growth inhibition of human EKVX cells after 48 hrs by sulforhodamine B assay; settings: for CC50: read-out: LC50 (the source's name); in short: as §2
K562 [8] = experiment: Growth inhibition of human K562 cells after 48 hrs by sulforhodamine B assay; settings: K562, 48 h; for CC50: read-out: LC50 (the source's name)
In short: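 Five-dose NCI 60 screen at 0.01, 0.1, 1, 10 and 100 µM, 48 h exposure after 24 h preincubation, in RPMI 1640 with 5% FBS and 2 mM glutamine. Fixed with TCA (10% final for adherent cells, 16% for suspension cells), stained with SRB, A515 read. Percent growth uses time-zero (Tz), control and treated plates. GI50, TGI and LC50 are read from the dose-response curves.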

Structure (SMILES): O=S(=O)(Nc1ccc(Cl)cc1)c1ccc2nc(-c3ccccc3)c(-c3ccccc3)nc2c1
- growth at 100 µM (M14): 77%
- growth at 100 µM [1]: 85%
- growth at 100 µM (RPMI-8226 [2]): 40%
- growth at 10 µM (PC-3): -12%
- growth at 10 µM (CAKI-1): -35%
- growth at 10 µM (SK-OV-3): 14%
- growth at 10 µM (IGROV-1): 24%
- growth at 10 µM (RPMI-8226 [3]): -45%
- growth at 1 µM (RXF 393 [4]): 98%
- growth at 1 µM (UACC-257): 84%
- growth at 1 µM (SK-MEL-5): 83%
- growth at 1 µM (HL-60(TB)): 89%
- growth at 0.1 µM (T47D): 90%
- growth at 0.1 µM (SN12C): 96%
- growth at 0.1 µM (SNB-75): 68%
- growth at 0.1 µM (KM12): 94%
- growth at 0.1 µM (HCT-116): 90%
- growth at 0.01 µM (RXF 393 [5]): 97%
- growth at 0.01 µM (UACC-62): 95%
- growth at 0.01 µM (SNB-19): 100%
- growth at 0.01 µM (NCI-H460): 101%
- growth at 0.01 µM (K562 [6]): 98%
- TGI (TK-10): > 100 µM
- CC50 (TK-10): > 100 µM
- CC50 (A498): > 100 µM
- CC50 [7]: > 100 µM
- TGI (K562 [8]): > 100 µM
- CC50 (K562 [8]): > 100 µM

Structure (SMILES): O=S(=O)(Nc1ccccn1)c1ccc2nc(-c3ccccc3)c(-c3ccccc3)nc2c1
- growth at 100 µM (M14): 69%
- growth at 100 µM [1]: 64%
- growth at 100 µM (RPMI-8226 [2]): 27%
- growth at 10 µM (PC-3): -12%
- growth at 10 µM (CAKI-1): -11%
- growth at 10 µM (SK-OV-3): 11%
- growth at 10 µM (IGROV-1): 30%
- growth at 10 µM (RPMI-8226 [3]): -48%
- growth at 1 µM (RXF 393 [4]): 96%
- growth at 1 µM (UACC-257): 81%
- growth at 1 µM (SK-MEL-5): 78%
- growth at 1 µM (HL-60(TB)): 74%
- growth at 0.1 µM (T47D): 85%
- growth at 0.1 µM (SN12C): 93%
- growth at 0.1 µM (SNB-75): 90%
- growth at 0.1 µM (KM12): 99%
- growth at 0.1 µM (HCT-116): 87%
- growth at 0.01 µM (RXF 393 [5]): 105%
- growth at 0.01 µM (UACC-62): 92%
- growth at 0.01 µM (SNB-19): 100%
- growth at 0.01 µM (NCI-H460): 104%
- growth at 0.01 µM (K562 [6]): 105%
- TGI (TK-10): > 100 µM
- CC50 (TK-10): > 100 µM
- GI50 (A498): 1.67 µM
- CC50 (A498): > 100 µM
- GI50 [7]: 2.69 µM
- TGI [7]: > 100 µM
- CC50 [7]: > 100 µM
- GI50 (K562 [8]): 2.72 µM
- TGI (K562 [8]): > 100 µM
- CC50 (K562 [8]): > 100 µM
